NPY1 pot ag: potentiates or activates human NPY-Y1 receptor | P25929 | 220,000 compounds, 0.37% hits | NPY-Y1 expressing cells, potentiator/agonist activation | AID 1304 | activation, % at 3.6 µM; in the data active = activation above about 33%, passing the limit was not always enough;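 note: cells stimulated with NPY at EC10 then isoproterenol at EC100; 0% = low agonist plus stimulus and 100% = saturating agonist plus stimulus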
Target sequence (P25929 whole entry, looked up): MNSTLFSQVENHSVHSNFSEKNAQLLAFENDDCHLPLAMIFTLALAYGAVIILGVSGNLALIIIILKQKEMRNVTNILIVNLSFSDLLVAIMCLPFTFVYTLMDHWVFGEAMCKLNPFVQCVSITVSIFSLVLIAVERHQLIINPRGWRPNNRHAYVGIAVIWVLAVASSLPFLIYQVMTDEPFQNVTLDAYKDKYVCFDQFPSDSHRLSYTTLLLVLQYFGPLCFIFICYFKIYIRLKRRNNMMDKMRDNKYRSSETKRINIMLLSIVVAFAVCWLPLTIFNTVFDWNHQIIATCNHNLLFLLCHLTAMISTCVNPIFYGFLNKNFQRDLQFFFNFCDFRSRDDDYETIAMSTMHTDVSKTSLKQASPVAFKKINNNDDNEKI
EP2 mod: EP2 receptor (human) modulation; 260,000 compounds, 0.83% hits; AID 940; induction, % at 25 µM; P43116; EP2-expressing cells, cAMP HTRF FRET, PGE2 co-stimulation;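 active = compounds whose cAMP rise, as percent of the full-agonist control response, exceeds 60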;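 note: rat C6 glioma line stably carrying human EP2 under a CMV promoter; the protocol text gives 20 µM as final concentration; 100% = response of wells given 1 µM PGE2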
PGE2 EP2 inh: EP2 receptor (human) inhibition; P43116; C6 glioma cells expressing human EP2, cAMP TR-FRET; cells stimulated with saturating PGE2; inhibition, % at 25 µM; 260,000 compounds, 0.52% hits; AID 1422;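 active = percent inhibition above 40 after rounding to a whole number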;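 note: rat C6 glioma host cells with rolipram phosphodiesterase inhibitor present; the protocol text gives 20 µM as final concentration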
NPY Y1 blocker: NPY-Y1 (human) receptor antagonism. P25929. HEK293-CNG Y1 cells, membrane potential fluorescence; NPY at EC95, then isoproterenol. inhibition, % at 3.6 µM. 200,000 compounds, 1% hits. AID 1040;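 active = inhibition above the campaign mean inhibition of all tested compounds plus 3 SD, cut at about 20% in these data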;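 note: 0% = DMSO wells given NPY plus isoproterenol and 100% = isoproterenol alone without NPY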
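System: HEK293 cells with Y1 receptor plus CNG channel / Probe or stimulus: NPY 25 nM then isoproterenol 1 µM plus Ro 20-1724 25 µM / Compound: one concentration, 3.6 µM, in 0.4% DMSO / Schedule: compound incubation 1 h at room temperature, readout 45 min post-stimulation / Measured by: membrane potential fluorescence / Read-out: % inhibition of NPY effect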
NPY-Y2 PAM-ag: potentiators or agonists of human neuropeptide Y receptor Y2; P49146; cells expressing NPY-Y2, potentiator/agonist read-out; activation, % at 3.6 µM; 220,000 compounds, 0.45% hits; in the data active = activation above about 27%;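 note: cells stimulated with NPY near EC25 plus isoproterenol at EC100; 0% = vehicle plus submaximal agonist and 100% = vehicle plus saturating agonist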
NPY Y2 blocker: blocks the human neuropeptide Y Y2 receptor | NPY-Y2 expressing cells, antagonist mode | inhibition, % at 2.7 µM | 140,000 compounds, 0.99% hits; in the data active = inhibition above about 17%;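 note: 0% = vehicle with agonist challenge and 100% = reference antagonist with challenge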
EP2 confirm: EP2 receptor cAMP induction, counter-screens negative; shares compounds with EP2 mod; C6 glioma EP2 cells, cAMP HTRF induction; plus low (about EC15) PGE2 agonist; calls only at 20 µM (by protocol); 1,300 compounds, 47% hits; AID 1080;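 active = cAMP induction above 50% in the main assay while under 30% in all four parallel counter assays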;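 note: rat C6 glioma cells stably expressing human EP2 receptor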
An asterisk follows results filed as active; i = inactive; / = not tested or not shown; + = active, no number. Shown are actives, neighbours in structure and some others; about 2.8% of the full set was active somewhere.

SMILES	NPY1 pot ag	EP2 mod	PGE2 EP2 inh	NPY Y1 blocker	NPY-Y2 PAM-ag	NPY Y2 blocker	EP2 confirm
c1ccc(CCc2ccccc2-c2nc(-c3ccccn3)no2)cc1	-13	101*	12	5	2	2	+
COc1ncnc2c1oc1nc(CC(C)C)c3c(c12)CCCC3	-1	68*	9	-4	-22	3	+
Cc1ccccc1CN(C)CC(=O)Nc1ccccc1Oc1ccccc1	-14	68*	4	5	-18	6	+
CCOC(=O)c1c(NC(=O)c2c(Br)cnn2CC)sc(C)c1C	-20	73*	14	-3	7	2	+
CCOc1ccc(-n2c(-c3ccccc3)c[n+]3c2CCC3)cc1	-6	-25	2	-2	-3	/	/
C=CCN1C(=O)/C(=C/c2ccc(O)c(OC)c2)S/C1=N/c1nccs1	2	70*	6	1	-2	-2	+
CCn1c2ccc(F)cc2c2nc3ccccc3nc21	-24	40	6	8	-16	/	i
CCOC(=O)c1cnc(SCC(=O)Nc2ccc(N(C)C)cc2)nc1N	/	-55	9	/	/	/	/
COc1cc(O)c2c(=O)cc(C)oc2c1CC=C(C)C	/	92*	9	/	/	/	+
COc1ccc(S(=O)(=O)N(Cc2ccccc2)Cc2nc(-c3ccccc3)no2)cc1	-31	50	9	41*	2	21*	+
O=S(=O)(NCc1ccc2c(c1)OCO2)c1ccc2c(c1)OCCO2	/	-66	9	/	/	/	/
CC(=O)CCc1oc2ccc([N+](=O)[O-])cc2c1-c1ccc(C)o1	5	39	3	-3	12	/	/
Cc1ccccc1Cn1c2ccccc2c2cn[nH]c(=O)c21	-8	62*	-7	1	-3	4	+
COC(=O)c1c(NC(=O)CSc2nnc(-c3ccco3)n2Cc2ccccc2)sc(C)c1C	18	52	4	10	1	11	i
CCc1ccc(S(=O)(=O)/N=C2\C=CC(=O)c3ccccc32)cc1	6	18	23	-5	-8	/	/
COc1cc(/C=C/c2ccc3cccc([N+](=O)[O-])c3n2)ccc1OCC(=O)O	-6	73*	4	-2	2	/	+
CCn1nnnc1SCC(=O)Nc1cccc(C)n1	-28	70*	9	7	2	2	i
Brc1cccc(CNc2nc3ccccc3n2CCN2CCCCC2)c1	0	19	6	/	-11	/	/
COc1ccc(OC)c(C(=O)c2coc3ccc(OCC(=O)O)cc23)c1	-44	65*	14	1	-5	-3	i
COc1cccc(NC(=O)C2CCN(C(=O)c3ccccc3C)CC2)c1	/	-23	13	/	/	/	/
Cc1nc(N2CCCCC2)c2c(C)c(C(=O)Nc3cccc(C(F)(F)F)c3)sc2n1	-2	5	19	19	-6	/	/
CC1(C)Cc2nc3nc(SCC(=O)Nc4ccccc4)nc(N)c3cc2CO1	-10	71*	6	-3	6	/	+
CCC1C/C(=C/c2ccco2)C(=O)/C(=C/c2ccco2)C1 (centres undefined)	12	68*	8	0	5	3	i
COC(=O)C1=NN(c2ccccc2)C2(S1)S/C(=C\c1ccccc1)C(=O)N2c1ccccc1 (centres undefined)	6	11	12	1	-11	2	/
CCc1nnc(NC(=O)CSc2nc3cc(OC)ccc3cc2CC)s1	/	42	15	/	/	/	/
SMILES	NPY1 pot ag	EP2 mod	PGE2 EP2 inh	NPY Y1 blocker	NPY-Y2 PAM-ag	NPY Y2 blocker	EP2 confirm
O=C(Nc1ccccc1N1CCOCC1)c1ccc2ccccc2n1	-34	70*	7	5	-3	10	+
Cc1cccc(CSC2=NCCN2C(=O)c2ccc(S(=O)(=O)N(C)C)cc2)c1	16	-5	4	5	-5	/	/
CCc1nnc(NC(=O)C2CCCN(S(=O)(=O)c3ccc(C)c(Cl)c3)C2)s1 (centres undefined)	/	-6	8	/	/	/	/
COc1ccccc1/C=C(/C(=O)OCC(=O)Nc1ccccc1C(C)C)c1ccccc1	2	68*	10	3	-6	10	+
Cc1cc2ccccc2nc1SCC(=O)NC1CCCC1	-29	77*	10	7	-20	/	i
CC(=O)Nc1nc(-c2ccc3c(c2)CCN3C(=O)C2CCCCC2)cs1	/	-7	17	/	/	/	/
COc1ccc(C2SCCN2S(=O)(=O)c2ccc(C)c(C)c2)cc1OC (centres undefined)	/	-43	13	/	/	/	/
CCSc1nc2sc3c(c2c(=O)n1CC)CC(C)(C)OC3	-22	52	6	1	-8	2	i
CNc1oc(-c2ccccc2Cl)nc1P(=O)(c1ccccc1)c1ccccc1	5	39	7	4	7	2	/
COc1ccc(C(N)c2nccn2C)cc1OC (centres undefined)	/	3	5	/	/	/	/
COc1nc(-c2ccccc2)nnc1-c1ccccc1	-35	75*	5	12	-20	/	i
CCN1C(c2ccccc2)C(C)C(=O)C(C)C1c1ccccc1 (centres undefined)	-31	71*	15	14	2	9	+
O=C(Nc1cccc(-c2nc3ncccc3o2)c1)c1cccs1	/	-67	22	/	/	/	/
CCOc1ccc(NC(=O)N2CCC(NC(=O)c3ccccc3F)CC2)cc1	/	-34	6	/	/	/	/
Cc1cc(C)c2c(n1)sc1c(=O)n(Cc3ccccc3Cl)nnc12	9	67*	/	-5	6	-2	i
CCOC(=O)c1c(NC(=O)c2ccncc2)sc(C)c1C	-11	74*	7	6	2	/	+
CCOc1ccc(OCC)c(NC(=O)CN2CCN(c3cccc(C)c3)CC2)c1	-9	73*	/	0	3	3	+
CCc1cccc(Nc2cc(C)nc3ncnn23)c1	-7	40	5	6	9	2	/
Cc1nn(Cc2c(Cl)cccc2Cl)c(C)c1C(=O)NCc1ccc(C)n1C	9	75*	4	7	-15	-1	i
CCCCCCn1ccc(=N)cc1	-1	19	10	2	-2	1	/
CC(C)N1CC23C=CC(O2)C(C(=O)NC2(c4ccc(F)cc4)CCCC2)C3C1=O (centres undefined)	/	-18	0	/	/	/	/
CCc1cc2cc3c(cc2n2c(=O)n(CC(=O)NC(C)(C)C)nc12)OCO3	/	-22	/	/	/	/	/

Source: PubChem BioAssay
